Source: ChEMBL document CHEMBL3352339, “Implications of N-capped urea/thiourea and C-capped 3-(1-piperazinyl)-1,2-benzisothiazole with bridging Gly-Val/Phe-Gly-Val-Pro as therapeutic targets” (Eur J Med Chem, 2014)
In brackets after ≈: the same amount, converted by molar mass. Starred links: 1 amine or outer side, 2 acyl side, 3 side chain; linkers in the order of their positions; H or OH if unused. Residues, ends and D or L forms follow the SMILES beside them. *: point of attachment. Thiocarbamoyl(N-2-FPh) = Fc1ccccc1NC(=S)*; X1 = c1ccc2c(N3CCN(*)CC3)nsc2c1; NH(4-F-phenyl) = Fc1ccc(N*)cc1; CO = O=C([*:1])[*:2]

Key:
Escherichia coli [1] = assay: Antibacterial activity against Escherichia coli incubated for 24 hrs by agar microdilution method; format: functional
Escherichia coli [2] = assay: Antibacterial activity against Escherichia coli at 50 ug/mL incubated for 24 hrs by agar well diffusion method; format: functional; details: read-out: IZ
Method in brief: (§1)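 Agar well diffusion against the bacterial isolate, with streptomycin as the reference drug. Read-out is the average diameter (mm) of the growth-inhibition zone around the well.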

Fusarium oxysporum [3] = assay: Antifungal activity against Fusarium oxysporum at 50 ug/mL incubated for 3 days by agar well diffusion method; format: functional; details: 72 h, read-out: IZ
Method in brief: (§2)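 Fungal growth inhibition measured by agar well diffusion, with bavistin as the reference. Records the mean inhibition-zone diameter (mm) around each well.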

Klebsiella pneumoniae = assay: Antibacterial activity against Klebsiella pneumoniae incubated for 24 hrs by agar microdilution method; format: functional
Staphylococcus [4] = assay: Antibacterial activity against Coagulase positive Staphylococcus incubated for 24 hrs by agar microdilution method; format: functional
Aspergillus flavus [5] = assay: Antifungal activity against Aspergillus flavus at 50 ug/mL incubated for 3 days by agar well diffusion method; format: functional; details: 72 h, read-out: IZ; method in brief: as §2
Aspergillus niger [6] = assay: Antifungal activity against Aspergillus niger incubated for 48 to 72 hrs by agar microdilution method; format: functional
Method in brief: (§3)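 MIC by microdilution against the fungal strain, limited to compounds showing significant zones in the diffusion assay. Bavistin was used as the reference.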

Fusarium verticillioides [7] = assay: Antifungal activity against Fusarium moniliforme at 50 ug/mL incubated for 3 days by agar well diffusion method; format: functional; details: 72 h, read-out: IZ; method in brief: as §2
Staphylococcus [8] = assay: Antibacterial activity against Coagulase positive Staphylococcus at 50 ug/mL incubated for 24 hrs by agar well diffusion method; format: functional; details: read-out: IZ; method in brief: as §1
Xanthomonas oryzae [9] = assay: Antibacterial activity against Xanthomonas oryzae at 50 ug/mL incubated for 24 hrs by agar well diffusion method; format: functional; details: read-out: IZ
Urease = Urease (Canavalia ensiformis, UniProt P07374); assay: Inhibition of jack bean urease assessed as reduction in ammonia production incubated at 30 degC for 15 mins by indophenol method
Chain of Urease (P07374 whole entry): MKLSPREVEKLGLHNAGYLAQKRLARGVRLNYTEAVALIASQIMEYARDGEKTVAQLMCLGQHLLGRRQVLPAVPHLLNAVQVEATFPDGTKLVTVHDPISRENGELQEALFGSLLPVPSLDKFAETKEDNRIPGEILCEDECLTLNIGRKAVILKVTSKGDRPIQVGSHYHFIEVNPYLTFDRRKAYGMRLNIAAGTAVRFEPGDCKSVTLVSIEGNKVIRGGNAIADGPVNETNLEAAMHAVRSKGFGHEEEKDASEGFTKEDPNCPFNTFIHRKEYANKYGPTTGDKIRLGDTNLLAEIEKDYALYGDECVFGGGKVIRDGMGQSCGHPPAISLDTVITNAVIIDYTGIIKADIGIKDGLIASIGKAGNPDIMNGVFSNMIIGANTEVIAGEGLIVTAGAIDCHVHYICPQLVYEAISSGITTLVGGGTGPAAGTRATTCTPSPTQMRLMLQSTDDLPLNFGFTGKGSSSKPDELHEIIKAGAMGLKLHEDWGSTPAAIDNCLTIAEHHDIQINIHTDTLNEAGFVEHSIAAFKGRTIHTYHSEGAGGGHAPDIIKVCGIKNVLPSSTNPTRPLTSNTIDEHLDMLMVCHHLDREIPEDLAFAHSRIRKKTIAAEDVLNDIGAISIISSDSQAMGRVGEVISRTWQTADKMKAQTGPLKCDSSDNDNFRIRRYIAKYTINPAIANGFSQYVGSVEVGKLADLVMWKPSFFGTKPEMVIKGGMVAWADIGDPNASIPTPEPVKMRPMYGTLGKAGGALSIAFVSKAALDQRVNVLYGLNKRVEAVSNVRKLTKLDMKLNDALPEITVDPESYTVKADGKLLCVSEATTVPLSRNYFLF
Method in brief: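 Inhibition of jack bean urease, with thiourea as the reference standard. IC50 values are the average of triplicate runs.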

[10] = Inhibition of sheep stomach parietal cells gastric H+/K+-ATPase activity assessed as reduction in inorganic phosphorus production by Fiske Subbarow's method; format: tissue-based, Ovis aries; details: read-out: IC50
Method in brief: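 Inhibition of purified H+/K+-ATPase, with omeprazole as the reference. IC50 is the mean of triplicate runs.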

Aspergillus flavus [11] = assay: Antifungal activity against Aspergillus flavus incubated for 48 to 72 hrs by agar microdilution method; format: functional; method in brief: as §3
Aspergillus niger [12] = assay: Antifungal activity against Aspergillus niger at 50 ug/mL incubated for 3 days by agar well diffusion method; format: functional; details: 72 h, read-out: IZ; method in brief: as §2
Fusarium verticillioides [13] = assay: Antifungal activity against Fusarium moniliforme incubated for 48 to 72 hrs by agar microdilution method; format: functional; method in brief: as §3
Fusarium oxysporum [14] = assay: Antifungal activity against Fusarium oxysporum incubated for 48 to 72 hrs by agar microdilution method; format: functional; method in brief: as §3
[15] = Antiglycation activity using bovine serum albumin incubated at 37 degC for 7 days by spectrofluorimetry; format: physicochemical
Method in brief: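 Glycation of bovine serum albumin, with rutin as the reference standard. IC50 values are averages of triplicate runs.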

Xanthomonas oryzae [16] = assay: Antibacterial activity against Xanthomonas oryzae incubated for 24 hrs by agar microdilution method; format: functional

SMILES | MIC (Escherichia coli [1]) [µg/mL] | zone of inhibition at 50 µg/mL (Escherichia coli [2]) [mm] | zone of inhibition at 50 µg/mL (Fusarium oxysporum [3]) [mm] | MIC (Klebsiella pneumoniae) [µg/mL] | MIC (Staphylococcus [4]) [µg/mL] | zone of inhibition at 50 µg/mL (Aspergillus flavus [5]) [mm] | MIC (Aspergillus niger [6]) [µg/mL] | zone of inhibition at 50 µg/mL (Fusarium verticillioides [7]) [mm] | zone of inhibition at 50 µg/mL (Staphylococcus [8]) [mm] | zone of inhibition at 50 µg/mL (Xanthomonas oryzae [9]) [mm] | IC50 (Urease) [µM] | IC50 [10] [µM] | MIC (Aspergillus flavus [11]) [µg/mL] | zone of inhibition at 50 µg/mL (Aspergillus niger [12]) [mm] | MIC (Fusarium verticillioides [13]) [µg/mL] | MIC (Fusarium oxysporum [14]) [µg/mL] | IC50 [15] [µM] | MIC (Xanthomonas oryzae [16]) [µg]
CC(C)[C@H](NC(=O)CNC(=O)[C@H](Cc1ccccc1)NC(=O)CNC(=O)Nc1ccc(F)cc1)C(=O)N1CCC[C@H]1C(=O)N1CCN(c2nsc3ccccc23)CC1 ({NH(4-F-phenyl)-CO}-GFGVP-X1) | 11 (≈ 13.5 µM) | 33 | 32 | 9.25 (≈ 11.4 µM) | 11.2 (≈ 13.8 µM) | 31 | 10.5 (≈ 12.9 µM) | 31 | 32 | 31 | 35 | 80 | 11 (≈ 13.5 µM) | 30 | 11 (≈ 13.5 µM) | 12.2 (≈ 15 µM) | 44 | 8.75
CC(C)[C@H](NC(=O)CNC(=O)Nc1ccc(F)cc1)C(=O)NCC(=O)N[C@H](C(=O)N1CCC[C@H]1C(=O)N1CCN(c2nsc3ccccc23)CC1)C(C)C ({NH(4-F-phenyl)-CO}-GVGVP-X1) | 12.8 (≈ 16.6 µM) | 30 | 30 | 11.2 (≈ 14.7 µM) | 13.2 (≈ 17.3 µM) | 32 | 11.8 (≈ 15.3 µM) | 34 | 29 | 27 | 39 | 78 | 14.5 (≈ 18.9 µM) | 33 | 13.5 (≈ 17.6 µM) | 14.5 (≈ 18.9 µM) | 40 | 10.5
CC(C)[C@H](NC(=O)CNC(=O)[C@H](Cc1ccccc1)NC(=O)CNC(=S)Nc1ccccc1F)C(=O)N1CCC[C@H]1C(=O)N1CCN(c2nsc3ccccc23)CC1 ({Thiocarbamoyl(N-2-FPh)}-GFGVP-X1) | 11 (≈ 13.3 µM) | 32 | 31 | 10.8 (≈ 13 µM) | 11.2 (≈ 13.6 µM) | 30 | 12.8 (≈ 15.4 µM) | 28 | 31 | 31 | 38 | 102 | 13 (≈ 15.7 µM) | 31 | 9.25 (≈ 11.1 µM) | 13 (≈ 15.7 µM) | 48 | 11
CC(C)[C@H](NC(=O)CNC(=S)Nc1ccccc1F)C(=O)NCC(=O)N[C@H](C(=O)N1CCC[C@H]1C(=O)N1CCN(c2nsc3ccccc23)CC1)C(C)C ({Thiocarbamoyl(N-2-FPh)}-GVGVP-X1) | 14.2 (≈ 18.2 µM) | 27 | 30 | 16 (≈ 20.5 µM) | 15.5 (≈ 19.8 µM) | 29 | 15.2 (≈ 19.5 µM) | 31 | 27 | 24 | 40 | 92 | 16.5 (≈ 21.1 µM) | 30 | 13 (≈ 16.6 µM) | 15.2 (≈ 19.5 µM) | 50 | –
CN[C@@H]1[C@H](O[C@H]2[C@H](O[C@H]3[C@H](O)[C@@H](O)[C@H](N=C(N)N)[C@@H](O)[C@@H]3N=C(N)N)O[C@@H](C)[C@]2(O)C=O)O[C@@H](CO)[C@H](O)[C@H]1O [STREPTOMYCIN] | 22 (≈ 37.8 µM) | 14 | – | 20 (≈ 34.4 µM) | 21 (≈ 36.1 µM) | – | – | – | 13 | 11 | – | – | – | – | – | – | – | 18
